19 compounds from ChEMBL document CHEMBL1156947, “Halogenated analogs of 1'-acetoxychavicol acetate, Rev-export inhibitor from Alpinia galanga, designed from mechanism of action” (Bioorg Med Chem Lett, 2010) can be followed below.

The test system of data set [1] is Human immunodeficiency virus 1. Put plainly: Inhibition of HIV1 Rev nuclear export in Saccharomyces pombe expressing GST-NLS-GFP-RevNES fused protein assessed as cellular distribution after 3 hrs by fluorescence microscopy. A digest of the protocol: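 Fission yeast colony grown 24 h at 37 °C in thiamine-free MM medium to induce the GST-NLS-GFP-RevNES fusion. Cells then exposed to samples in medium with 1% DMSO for 3 h at 37 °C. Fusion-protein distribution checked by fluorescence microscopy to give MIC values.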

Data set [2] is described as follows: Stability assessed as compound remaining up to 180 mins in presence of in fetal bovine serum. The data set is classed as ADME. The conditions noted are these: cattle, 3 h. In outline:
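Sample (0.2 mM ethanol stock) added to RPMI1640 containing 10% FBS, held at 37 °C for 0, 30, 60 or 180 min. Mixture extracted with EtOAc, residue taken up in acetonitrile. Remaining compound measured by reversed-phase HPLC (C18, acetonitrile–water gradient, UV 220 nm), in triplicate.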

Data set [3] in a line: Inhibition of HIV1 HA-tagged Rev nuclear export expressed in human HeLa cells assessed as cellular localization after 12 hrs by FITC-labelled indirect fluorescence microscopy. In kind it is cell-based. The conditions noted are these: Human immunodeficiency virus 1, HeLa. In outline: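 HeLa cells (1.0 × 10^5) grown on coverslips in DMEM with 10% FBS, 37 °C, 5% CO2, 24 h. Co-transfected 16 h with plasmids for HA-tagged Rev and Gag (pCRRE/ΔRev). Samples added in medium with 1% DMSO, 12 h at 37 °C. Cells fixed in 4% formaldehyde, methanol-treated, blocked with 10% FBS, then anti-HA and FITC anti-mouse IgG. Rev localization scored by fluorescence microscopy and image analysis.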

The structures appear in SMILES notation. ≈ marks a conversion by molar mass, not a printed value.

On to `C=C[C@H](OC(=O)NCCC)c1ccc(OC(=O)NCCC)cc1`, for which the MIC in data set [1] was over 50 µM. For the same compound, in data set [2], the Stability entry was “Stable”.
The like results for `C=C[C@H](OC(=O)OCCC)c1ccc(OC(=O)OCCC)cc1` were, in that order, 10 µM (≈ 3.22 µg/mL) and “Stable”.
In the case of `C=C[C@H](OC(=O)C(C)C)c1ccc(OC(C)=O)cc1`, the MIC in data set [1] amounted to 19 µM (≈ 4.98 µg/mL).
With `C=C[C@H](OC(=O)NCC)c1ccc(OC(=O)NCC)cc1`, the MIC in data set [1] is over 50 µM. The Stability entry in data set [2] is given as “Stable”.
On to `C=C[C@H](OC(C)=O)c1ccc(OC(C)=O)c(Cl)c1`, for which the MIC in data set [1] turned out to be 2.2 µM (≈ 0.591 µg/mL). Further, in data set [3], the IC50 was 620 nM.
Turning to `C=C[C@H](OC(=O)OC(C)C)c1ccc(OC(C)=O)cc1`, the MIC in data set [1] is over 50 µM.
In the case of `C=C[C@H](OC(C)=O)c1ccc(OC(C)=O)cc1` [1'-ACETOXYCHAVICOL ACETATE], the MIC in data set [1] came out at 4.3 µM. The IC50 in data set [3] amounted to 980 nM.
As to `C=C[C@H](OC(=O)NC)c1ccc(OC(=O)NC)cc1`, the MIC in data set [1] was over 50 µM. The Stability result in data set [2] is on record as “Stable”.
Consider `C=C[C@H](OC(=O)NC(C)(C)C)c1ccc(OC(=O)NC(C)(C)C)cc1`, for which, in data set [1], the MIC is over 50 µM. Further, the Stability entry in data set [2] is on record as “Stable”.
The corresponding values for `C=C[C@H](OC(=O)OCC)c1ccc(OC(=O)OCC)cc1` are 25 µM (≈ 7.36 µg/mL) and “Stable”.
Regarding `C=C[C@H](OC(=O)NC(C)C)c1ccc(OC(=O)NC(C)C)cc1`, the MIC in data set [1] is over 50 µM. Also, in data set [2], the Stability result is listed as “Stable”.
Regarding `C=C[C@H](OC(C)=O)c1ccc(OC(C)=O)c(F)c1F`, the MIC in data set [1] came out at 1.4 µM (≈ 0.378 µg/mL). Besides, the half-inhibitory concentration (IC50) in data set [3] is 130 nM.
With `C=C[C@H](OC(=O)OC(C)(C)C)c1ccc(OC(=O)OC(C)(C)C)cc1`, the MIC in data set [1] was over 50 µM. For the same compound, the Stability result in data set [2] is “Stable”.
Consider `C=C[C@H](OC(=O)OC(C)C)c1ccc(OC(=O)OC(C)C)cc1`, for which the MIC in data set [1] is over 50 µM. The Stability entry in data set [2] is “Stable”.
Turning to `C=C[C@H](OC(=O)CCC)c1ccc(OC(C)=O)cc1`, the MIC in data set [1] stood at 19 µM (≈ 4.98 µg/mL).
On to `C=C[C@H](OC(C)=O)c1ccc(OC(C)=O)c(Br)c1`, for which, in data set [1], the MIC worked out at 1.7 µM (≈ 0.532 µg/mL). In addition, the IC50 in data set [3] is 490 nM.
For `C=C[C@H](OC(=O)OCCC)c1ccc(OC(C)=O)cc1`, the MIC in data set [1] worked out at 26 µM (≈ 7.24 µg/mL).
In the case of `C=C[C@H](OC(=O)OC)c1ccc(OC(=O)OC)cc1`, in data set [1], the MIC was found to be 25 µM (≈ 6.66 µg/mL). In data set [2], the Stability entry is listed as “Stable”.
Regarding `C=C[C@H](OC(C)=O)c1ccc(OC(C)=O)c(F)c1`, in data set [1], the MIC worked out at 1.7 µM (≈ 0.429 µg/mL). For the same compound, the IC50 in data set [3] came to 480 nM.

The IC50 is the concentration that inhibits the measured activity by half.
